Data reported in ChEMBL document CHEMBL1152812, “Novel trans-2-aryl-cyclopropylamine analogues as potent and selective dipeptidyl peptidase IV inhibitors” (Bioorg Med Chem, 2009).
Calls of active or inactive are those of the source. No cut-off for these calls is given here.

Key:
Dipeptidyl peptidase 8 [1] = target: T1, Dipeptidyl peptidase 8 (Homo sapiens, UniProt Q6V1X1); experiment: Inhibition of human DPP8
Target sequence in this assay (Q6V1X1 whole entry): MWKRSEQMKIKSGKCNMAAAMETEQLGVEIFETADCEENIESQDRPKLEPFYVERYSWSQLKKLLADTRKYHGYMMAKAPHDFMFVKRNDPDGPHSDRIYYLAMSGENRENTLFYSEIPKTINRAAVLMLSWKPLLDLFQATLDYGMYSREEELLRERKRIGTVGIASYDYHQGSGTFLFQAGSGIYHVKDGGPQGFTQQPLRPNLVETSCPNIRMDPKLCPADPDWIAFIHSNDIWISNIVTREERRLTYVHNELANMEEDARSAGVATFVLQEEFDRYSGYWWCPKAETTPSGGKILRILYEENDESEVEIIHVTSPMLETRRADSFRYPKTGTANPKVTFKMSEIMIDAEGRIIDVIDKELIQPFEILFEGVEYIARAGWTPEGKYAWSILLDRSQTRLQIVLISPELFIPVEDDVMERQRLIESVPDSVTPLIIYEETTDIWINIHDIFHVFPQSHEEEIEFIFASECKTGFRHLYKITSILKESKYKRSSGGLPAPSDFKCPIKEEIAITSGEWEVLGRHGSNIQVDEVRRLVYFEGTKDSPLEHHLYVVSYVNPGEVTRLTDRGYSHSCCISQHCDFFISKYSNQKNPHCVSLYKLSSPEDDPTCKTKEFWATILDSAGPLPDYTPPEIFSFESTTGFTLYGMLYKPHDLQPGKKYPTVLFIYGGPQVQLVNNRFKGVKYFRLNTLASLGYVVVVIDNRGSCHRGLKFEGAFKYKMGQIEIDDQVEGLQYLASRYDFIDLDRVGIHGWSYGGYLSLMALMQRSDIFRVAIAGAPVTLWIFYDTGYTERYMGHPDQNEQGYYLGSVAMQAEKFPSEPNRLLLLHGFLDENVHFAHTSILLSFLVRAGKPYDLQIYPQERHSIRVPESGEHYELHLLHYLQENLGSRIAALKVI

Dipeptidyl peptidase 2 = Dipeptidyl peptidase 2 (Homo sapiens, UniProt Q9UHL4); experiment: Inhibition of human DPP2
Prolyl endopeptidase FAP = target: T2, Prolyl endopeptidase FAP (Homo sapiens, UniProt Q12884); experiment: Inhibition of human FAP
T2 sequence (Q12884 whole entry): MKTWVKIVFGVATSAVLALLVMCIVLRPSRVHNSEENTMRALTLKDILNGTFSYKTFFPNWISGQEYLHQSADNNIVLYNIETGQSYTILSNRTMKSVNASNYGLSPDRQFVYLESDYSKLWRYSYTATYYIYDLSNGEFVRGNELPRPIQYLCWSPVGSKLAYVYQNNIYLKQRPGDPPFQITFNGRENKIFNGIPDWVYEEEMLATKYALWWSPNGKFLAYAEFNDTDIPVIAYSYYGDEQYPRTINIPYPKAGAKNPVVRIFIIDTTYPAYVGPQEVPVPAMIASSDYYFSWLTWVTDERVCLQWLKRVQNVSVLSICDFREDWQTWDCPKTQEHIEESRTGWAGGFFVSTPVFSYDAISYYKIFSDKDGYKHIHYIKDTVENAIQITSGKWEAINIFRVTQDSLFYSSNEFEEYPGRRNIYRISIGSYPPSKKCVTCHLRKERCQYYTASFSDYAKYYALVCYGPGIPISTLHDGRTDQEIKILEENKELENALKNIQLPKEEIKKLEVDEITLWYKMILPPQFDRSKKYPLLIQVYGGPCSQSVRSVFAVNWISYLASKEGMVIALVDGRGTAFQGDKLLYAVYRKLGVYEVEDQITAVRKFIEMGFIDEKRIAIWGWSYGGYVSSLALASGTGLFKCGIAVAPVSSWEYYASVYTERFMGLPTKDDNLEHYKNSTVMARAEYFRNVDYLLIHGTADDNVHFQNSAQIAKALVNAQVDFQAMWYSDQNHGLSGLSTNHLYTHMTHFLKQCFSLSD

Dipeptidyl peptidase 8 [2] = target: T1, Dipeptidyl peptidase 8; experiment: Inhibition of human DPP8 at 20 uM
Target sequence in this assay (Q6V1X1 whole entry, looked up): as the sequence (Q6V1X1 whole entry) above

[3] = Plasma clearance in rat at 5 mg/kg, iv or 10 mg/kg, po; assay type: ADME, organism-based
How it was run: (§1)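 Rat pharmacokinetics after dosing at 5 mg/kg iv and 10 mg/kg po. Parameters derived: plasma clearance, oral Cmax, oral half-life, dose-normalised oral AUC and oral bioavailability (F).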

[4] = Cmax in rat at 10 mg/kg, po; assay type: ADME, organism-based; parameters: dose 10 mg/kg, route oral; settings: in vivo; how it was run: as §1
[5] = Half life in rat at 10 mg/kg, po; assay type: ADME, organism-based; parameters: dose 10 mg/kg, route oral; settings: in vivo; how it was run: as §1
[6] = (§2) Oral bioavailability in rat at 10 mg/kg, po; assay type: ADME, organism-based; settings: in vivo; how it was run: as §1
Rattus norvegicus [7] = experiment: Inhibition of DPP4 in Wistar rat plasma at 10 mg/kg, po within 30 mins; assay type: functional; settings: 0.5 h
How it was run: (§3)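 Adult male Wistar rats (n = 4–6/group) given a single oral gavage of 10 mg/kg in 0.5% methyl cellulose. Tail-vein blood (25–50 µl) taken at timed points and plasma kept frozen. Plasma (10 µl) mixed with 150 µM Gly-Pro-AMC in 25 mM Tris-HCl pH 7.4, 140 mM NaCl, 10 mM KCl, 0.1% BSA. Fluorescence read at ex 390/em 460 nm. Activity in U/mL; mean ± SEM.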

Rattus norvegicus [8] = experiment: Inhibition of DPP4 in Wistar rat plasma at 10 mg/kg, po after 8 hrs; assay type: functional; how it was run: as §3
Rattus norvegicus [9] = experiment: as §2; assay type: ADME, organism-based; settings: in vivo; how it was run: as §1
[10] = Plasma clearance in rat at 5 mg/kg, iv or 25 mg/kg, po; assay type: ADME, organism-based
How it was run: (§4)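 Rat pharmacokinetics after dosing at 5 mg/kg iv and 25 mg/kg po. Parameters derived: plasma clearance, oral Cmax, oral half-life, dose-normalised oral AUC and oral bioavailability (F).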

[11] = Cmax in rat at 25 mg/kg, po; assay type: ADME, organism-based; parameters: dose 25 mg/kg, route oral; settings: in vivo; how it was run: as §4
[12] = Half life in rat at 25 mg/kg, po; assay type: ADME, organism-based; parameters: dose 25 mg/kg, route oral; settings: in vivo; how it was run: as §4
[13] = Oral bioavailability in rat at 25 mg/kg, po; assay type: ADME, organism-based; settings: in vivo; how it was run: as §4
hERG (KCNH2) = hERG (KCNH2) (Homo sapiens, UniProt Q12809); experiment: Inhibition of human ERG at 10 uM
Chain of hERG (KCNH2) (Q12809 whole entry): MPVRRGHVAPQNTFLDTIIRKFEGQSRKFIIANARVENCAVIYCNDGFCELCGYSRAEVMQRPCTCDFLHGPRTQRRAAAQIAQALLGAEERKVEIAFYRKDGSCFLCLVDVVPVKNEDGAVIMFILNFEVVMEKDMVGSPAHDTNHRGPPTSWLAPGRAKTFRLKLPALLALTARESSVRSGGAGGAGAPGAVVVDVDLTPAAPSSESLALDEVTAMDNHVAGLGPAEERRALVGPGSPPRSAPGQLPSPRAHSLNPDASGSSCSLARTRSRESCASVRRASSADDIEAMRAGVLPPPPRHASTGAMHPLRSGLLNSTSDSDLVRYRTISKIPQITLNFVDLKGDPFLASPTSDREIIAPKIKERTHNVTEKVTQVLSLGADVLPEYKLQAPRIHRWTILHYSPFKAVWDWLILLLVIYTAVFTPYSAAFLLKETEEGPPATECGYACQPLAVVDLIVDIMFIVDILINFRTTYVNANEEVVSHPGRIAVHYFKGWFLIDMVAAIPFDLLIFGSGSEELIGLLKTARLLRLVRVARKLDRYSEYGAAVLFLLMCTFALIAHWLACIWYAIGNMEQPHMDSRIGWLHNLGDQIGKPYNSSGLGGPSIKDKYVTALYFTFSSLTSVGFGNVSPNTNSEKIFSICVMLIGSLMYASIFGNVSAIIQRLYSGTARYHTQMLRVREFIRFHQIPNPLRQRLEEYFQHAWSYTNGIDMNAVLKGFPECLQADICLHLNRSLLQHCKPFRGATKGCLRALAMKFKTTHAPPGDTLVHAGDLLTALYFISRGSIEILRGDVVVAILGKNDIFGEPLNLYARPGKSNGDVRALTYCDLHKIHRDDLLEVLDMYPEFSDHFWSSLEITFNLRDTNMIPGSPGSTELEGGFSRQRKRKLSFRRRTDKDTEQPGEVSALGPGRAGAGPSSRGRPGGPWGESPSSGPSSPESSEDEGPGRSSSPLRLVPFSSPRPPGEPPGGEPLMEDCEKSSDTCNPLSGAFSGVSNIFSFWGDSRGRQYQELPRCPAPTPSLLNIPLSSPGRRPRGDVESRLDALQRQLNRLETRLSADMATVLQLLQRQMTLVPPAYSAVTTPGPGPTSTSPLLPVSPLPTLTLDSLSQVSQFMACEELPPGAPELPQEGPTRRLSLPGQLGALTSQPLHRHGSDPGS
How it was run: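 hERG binding; percent inhibition at a test concentration of 10 µM.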

Rattus norvegicus [14] = experiment: Inhibition of DPP4 in Wistar rat plasma at 10 mg/kg, po after 24 hrs; assay type: functional, organism-based; parameters: dose 10 mg/kg; how it was run: as §3
Mus musculus = experiment: Reduction in glucose excursion in C57BL/6J lean mouse at 3 mg/kg, po pretreated 30 mins before glucose challenge measured after 120 mins by oral glucose tolerance test relative to control; assay type: functional, organism-based; parameters: dose 3 mg/kg
How it was run: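 Fasted overnight: adult male C57BL/6 mice (20–25 g, 6–8 weeks old, n = 6/group), grouped by tail-vein glucometer reading. Oral gavage of test agent in distilled water at −30 min (1, 3 or 10 mg/kg), then 3 g/kg oral glucose (400 mg/mL) at 0 min.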

Compound	IC50 (Dipeptidyl peptidase 8 [1])	IC50 (Dipeptidyl peptidase 2)	IC50 (Prolyl endopeptidase FAP)	also measured
CC(C)(CC(=O)N[C@H]1C[C@@H]1c1cccnc1)NCC(=O)N1C[C@@H](F)C[C@H]1C#N	> 20 µM	> 20 µM	> 20 µM	inhibition (Dipeptidyl peptidase 8 [2]): 17%
CC(C)(CC(=O)N[C@@H]1C[C@H]1c1cccc(Cl)c1)NCC(=O)N1C[C@@H](F)C[C@H]1C#N		5.2 µM	> 20 µM	
CC(C)(CC(=O)N[C@H]1C[C@@H]1c1cccc(F)c1)NCC(=O)N1C[C@@H](F)C[C@H]1C#N		> 20 µM	> 20 µM	clearance [3]: 55 mL/min/kg; Cmax [4]: 175 ng/mL; half-life [5]: 1.2 h; bioavailability [6]: 29%
Cc1ncsc1[C@H]1C[C@@H]1NC(=O)CC(C)(C)NCC(=O)N1C[C@@H](F)C[C@H]1C#N	> 20 µM	> 20 µM	> 20 µM	inhibition (Dipeptidyl peptidase 8 [2]): 23%; inhibition in vivo at 10 mg/kg (Rattus norvegicus [7]): 60%; inhibition in vivo at 10 mg/kg (Rattus norvegicus [8]): 30%
COc1cccc([C@H]2C[C@@H]2NC(=O)CC(C)(C)NCC(=O)N2C[C@@H](F)C[C@H]2C#N)c1	> 20 µM	> 20 µM	> 20 µM	clearance [3]: 124 mL/min/kg; Cmax [4]: 898 ng/mL; half-life [5]: 6.8 h; F (Rattus norvegicus [9]): 194%
CCOc1cccc([C@H]2C[C@@H]2NC(=O)CC(C)(C)NCC(=O)N2C[C@@H](F)C[C@H]2C#N)c1	> 20 µM	> 20 µM		
CC(C)(CC(=O)N[C@H]1C[C@@H]1c1ccccc1)NCC(=O)N1C[C@@H](F)C[C@H]1C#N	> 20 µM	> 20 µM	> 20 µM	
COc1ccc([C@H]2C[C@@H]2NC(=O)CC(C)(C)NCC(=O)N2C[C@@H](F)C[C@H]2C#N)cc1	> 20 µM	> 20 µM	> 20 µM	clearance [10]: 20 mL/min/kg; Cmax [11]: 347 ng/mL; half-life [12]: 5.3 h; bioavailability [13]: 28%
CC(C)(CC(=O)N[C@H]1C[C@@H]1c1cccc(Cl)c1)NCC(=O)N1CC(F)(F)C[C@H]1C#N		0.59 µM		clearance [10]: 189 mL/min/kg; Cmax [11]: 454 ng/mL; half-life [12]: 3.2 h; bioavailability [13]: 53%; inhibition at 10 µM (hERG (KCNH2)): 15%
N[C@@H](CC(=O)N1CCn2c(nnc2C(F)(F)F)C1)Cc1cc(F)c(F)cc1F				Activity (Rattus norvegicus [14]): inactive; Activity (Mus musculus): Active
CC(C)(CC(=O)N[C@H]1C[C@@H]1c1cccc(OC(F)(F)F)c1)NCC(=O)N1C[C@@H](F)C[C@H]1C#N	> 20 µM	> 20 µM	> 20 µM	

Second part, led by results:

IC50 (Dipeptidyl peptidase 8 [1])	IC50 (Dipeptidyl peptidase 2)	IC50 (Prolyl endopeptidase FAP)	Compound	also measured
> 20 µM	> 20 µM	> 20 µM	CC(C)(CC(=O)N[C@H]1C[C@@H]1c1ccc(C(F)(F)F)cc1)NCC(=O)N1CCC[C@H]1C#N	
> 20 µM	> 20 µM	> 20 µM	CC(C)(CC(=O)N[C@H]1C[C@@H]1c1ccc(F)c(F)c1)NCC(=O)N1CCC[C@H]1C#N	
> 20 µM	> 20 µM	> 20 µM	CC(C)(CC(=O)N[C@H]1C[C@@H]1c1ccc(Cl)c(Cl)c1)NCC(=O)N1CCC[C@H]1C#N	
> 20 µM	> 20 µM	> 20 µM	CC(C)(CC(=O)N[C@H]1C[C@@H]1c1cc(F)cc(F)c1)NCC(=O)N1CCC[C@H]1C#N	
> 20 µM	> 20 µM	> 20 µM	CC(C)(CC(=O)N[C@H]1C[C@@H]1c1cccc(C(F)(F)F)c1)NCC(=O)N1CCC[C@H]1C#N	
> 20 µM	17 µM	> 20 µM	CC(C)(CC(=O)N[C@@H]1C[C@H]1c1cccc(Cl)c1)NCC(=O)N1CCC[C@H]1C#N	
> 20 µM	> 20 µM	> 20 µM	CC(C)(CC(=O)N[C@H]1C[C@@H]1c1cccc(Cl)c1)NCC(=O)N1CCC[C@H]1C#N (stereo in doubt; 18k)	
> 20 µM	> 20 µM	> 20 µM	CC(C)(CC(=O)N[C@H]1C[C@@H]1c1ccc(Cl)cc1)NCC(=O)N1CCC[C@H]1C#N	
> 20 µM	> 20 µM	> 20 µM	CC(C)(CC(=O)N[C@H]1C[C@@H]1c1cccc(F)c1)NCC(=O)N1CCC[C@H]1C#N	
> 20 µM	> 20 µM	> 20 µM	CC(C)(CC(=O)N[C@H]1C[C@@H]1c1cccc(Cl)c1)NCC(=O)N1CCC[C@H]1C#N (stereo in doubt; 22)	
> 20 µM	> 20 µM	> 20 µM	CC(C)(CC(=O)N[C@H]1C[C@@H]1c1cccc(OC(F)(F)F)c1)NCC(=O)N1CCC[C@H]1C#N	
> 20 µM	> 20 µM	> 20 µM	CC(C)(CC(=O)N[C@H]1C[C@@H]1c1ccc(F)cc1F)NCC(=O)N1CCC[C@H]1C#N	
> 20 µM	16 µM	> 20 µM	CC(C)(CC(=O)N[C@H]1C[C@@H]1c1ccccc1)NCC(=O)N1CCC[C@H]1C#N	
> 20 µM	> 20 µM	> 20 µM	COc1ccc([C@H]2C[C@@H]2NC(=O)CC(C)(C)NCC(=O)N2CCC[C@H]2C#N)cc1OC	
> 20 µM	> 20 µM	> 20 µM	CC(C)(CC(=O)N[C@H]1C[C@@H]1c1ccc(F)cc1)NCC(=O)N1CCC[C@H]1C#N	
